From ChEMBL document CHEMBL3853270, “Influence of Birch Bark Triterpenes on Keratinocytes and Fibroblasts from Diabetic and Nondiabetic Donors” (2016)
Activity calls are given as the source filed them. The rule behind the calls is not given here.

Assays:
Format in all cases: functional
[1] = Effect on wound healing activity in non-diabetic adult human primary keratinocytes assessed as upregulation of RANTES protein levels at 1.96 uM after 24 hrs by bead-based suspension array analysis; conditions: Keratinocyte
Keratinocyte [2] = test: Effect on growth factor related gene expression in non-diabetic adult human primary keratinocytes assessed as PDGFB mRNA levels at 1.96 uM after 6 hrs by qPCR analysis
Procedure, shortened: (§1)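 Primary human keratinocytes (nondiabetic young or adult, diabetic adult donors) were exposed to compound for 6 h, with 0.1% DMSO as solvent control. Total RNA came from 400 000 cells per sample and was assayed on a Fluidigm Biomark high-throughput qPCR chip. Results are fold change vs solvent control, from 2−4 independent experiments on two donors per group, with SD. Groups were compared by one-way ANOVA with Bonferroni post-test.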

Keratinocyte [3] = test: Effect on cellular connection related gene expression in diabetic adult human primary keratinocytes assessed as GJB2 mRNA levels at 1.96 uM after 6 hrs by qPCR analysis
Keratinocyte [4] = test: Effect on pro-inflammatory related gene expression in diabetic adult human primary keratinocytes assessed as IL1B mRNA levels at 1.96 uM after 6 hrs by qPCR analysis
Keratinocyte [5] = test: Effect on pro-inflammatory related gene expression in diabetic adult human primary keratinocytes assessed as TNF mRNA levels at 1.96 uM after 6 hrs by qPCR analysis
Keratinocyte [6] = test: Effect on pro-inflammatory related gene expression in non-diabetic young human primary keratinocytes assessed as PTGS2 mRNA levels at 9.81 uM after 6 hrs by qPCR analysis
Keratinocyte [7] = test: Effect on growth factor related gene expression in non-diabetic young human primary keratinocytes assessed as PDGFB mRNA levels at 9.81 uM after 6 hrs by qPCR analysis; procedure, shortened: as §1
Keratinocyte [8] = test: Effect on MMP1 mRNA expression levels in non-diabetic young human primary keratinocytes at 9.81 uM after 6 hrs by qPCR analysis
Procedure, shortened: (§2)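 Primary keratinocytes from nondiabetic young and adult and diabetic adult donors; 400 000 cells per sample, 6 h exposure at 1.96 or 9.81 μM. RNA extracted and read on a high-throughput qPCR chip. Results are fold change versus 0.1% DMSO solvent control from 5−7 independent experiments over two donors per group, SD, one-way ANOVA with Bonferroni post-test.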

Keratinocyte [9] = test: Effect on cellular connection related gene expression in non-diabetic adult human primary keratinocytes assessed as GJB2 mRNA levels at 9.81 uM after 6 hrs by qPCR analysis
Keratinocyte [10] = test: Effect on pro-inflammatory related gene expression in non-diabetic adult human primary keratinocytes assessed as IL6 mRNA levels at 9.81 uM after 6 hrs by qPCR analysis
Keratinocyte [11] = test: Effect on growth factor related gene expression in non-diabetic adult human primary keratinocytes assessed as PDGFB mRNA levels at 9.81 uM after 6 hrs by qPCR analysis; procedure, shortened: as §1
Keratinocyte [12] = test: Effect on ECM related gene expression in diabetic adult human primary keratinocytes assessed as FBN1 mRNA levels at 9.81 uM after 6 hrs by qPCR analysis; procedure, shortened: as §2
Keratinocyte [13] = test: Effect on chemokines related gene expression in diabetic adult human primary keratinocytes assessed as IL8 mRNA levels at 9.81 uM after 6 hrs by qPCR analysis
Keratinocyte [14] = test: Effect on transcription factor related gene expression in diabetic adult human primary keratinocytes assessed as JUN mRNA levels at 9.81 uM after 6 hrs by qPCR analysis
Fibroblast [15] = test: Effect on antiinflammatory related gene expression in non-diabetic young human primary fibroblasts assessed as NFKBIA mRNA levels at 1.96 uM after 6 hrs by qPCR analysis
Procedure, shortened: (§3)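 Primary dermal fibroblasts from one nondiabetic young, one nondiabetic adult and one diabetic adult donor; 320 000 cells per sample, 6 h at 1.96 or 9.81 μM. RNA measured on a high-throughput qPCR chip. Fold change versus 0.1% DMSO control, four independent experiments, SD, one-way ANOVA with Bonferroni post-test.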

Fibroblast [16] = test: Effect on pro-inflammatory related gene expression in diabetic adult human primary fibroblasts assessed as PTGS2 mRNA levels at 1.96 uM after 6 hrs by qPCR analysis
Fibroblast [17] = test: Effect on growth factor related gene expression in diabetic adult human primary fibroblasts assessed as VEGFA mRNA levels at 1.96 uM after 6 hrs by qPCR analysis
Procedure, shortened: (§4)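 Primary human dermal fibroblasts (young or adult nondiabetic, adult diabetic donor) were treated for 6 h against a 0.1% DMSO solvent control. RNA from 320 000 cells per sample was measured by Fluidigm Biomark high-throughput qPCR. Values are fold change relative to solvent control, from four independent experiments, with SD. One-way ANOVA with Bonferroni post-test was applied.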

Fibroblast [18] = test: Effect on chemokines related gene expression in non-diabetic adult human primary fibroblasts assessed as IL8 mRNA levels at 9.81 uM after 6 hrs by qPCR analysis
Fibroblast [19] = test: Effect on antiinflammatory related gene expression in non-diabetic adult human primary fibroblasts assessed as NFKBIA mRNA levels at 9.81 uM after 6 hrs by qPCR analysis; procedure, shortened: as §3
Fibroblast [20] = test: Effect on transcription factor related gene expression in non-diabetic adult human primary fibroblasts assessed as JUN mRNA levels at 9.81 uM after 6 hrs by qPCR analysis
Fibroblast [21] = test: Effect on growth factor related gene expression in diabetic adult human primary fibroblasts assessed as GDF15 mRNA levels at 9.81 uM after 6 hrs by qPCR analysis; procedure, shortened: as §4
Fibroblast [22] = test: Effect on growth factors related gene expression in diabetic adult human primary fibroblasts assessed as FGF2 mRNA levels at 9.81 uM after 6 hrs by qPCR analysis; procedure, shortened: as §4
Fibroblast [23] = test: Effect on adhesion molecules related gene expression in non-diabetic adult human primary fibroblasts assessed as ICAM1 mRNA levels at 1.96 uM after 6 hrs by qPCR analysis
Procedure, shortened: (§5)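 Dermal fibroblasts from nondiabetic adult and diabetic adult donors, exposed for 6 h at 1.96 or 9.81 μM. ICAM-1 and VCAM-1 mRNA measured by standard qRT-PCR, n = 3. Fold change versus 0.1% DMSO control, SD, one-way ANOVA with Bonferroni post-test.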

Fibroblast [24] = test: Effect on adhesion molecules related gene expression in diabetic adult human primary fibroblasts assessed as ICAM1 mRNA levels at 1.96 uM after 6 hrs by qPCR analysis; procedure, shortened: as §5
Fibroblast [25] = test: Effect on adhesion molecules related gene expression in diabetic adult human primary fibroblasts assessed as VCAM1 mRNA levels at 1.96 uM after 6 hrs by qPCR analysis; procedure, shortened: as §5
[26] = Effect on wound healing activity in non-diabetic adult human primary keratinocytes assessed as upregulation of TNFalpha protein levels at 1.96 uM after 24 hrs by bead-based suspension array analysis; conditions: Keratinocyte
[27] = Effect on wound healing activity in diabetic adult human primary keratinocytes assessed as upregulation of IL1RA protein levels at 1.96 uM after 24 hrs by bead-based suspension array analysis; conditions: Keratinocyte
Keratinocyte [28] = test: Effect on wound healing activity in diabetic adult human primary keratinocytes assessed as increase in soluble gp130 part of IL6 receptor protein levels at 1.96 uM after 24 hrs by bead-based suspension array analysis
[29] = Effect on wound healing activity in non-diabetic adult human primary fibroblasts assessed as upregulation of soluble ICAM1 protein levels at 1.96 uM after 24 hrs by bead-based suspension array analysis; conditions: Fibroblast

In the case of `C=C(C)[C@@H]1CC[C@]2(CO)CC[C@]3(C)[C@H](CC[C@@H]4[C@@]5(C)CC[C@H](O)C(C)(C)[C@@H]5CC[C@]43C)[C@@H]12` [BETULIN], the Activity [1] is reported as “Active”, the “fold change (FC)” value (Keratinocyte [2]) is reported as 0.8 and the “fold change (FC)” value (Keratinocyte [3]) is reported as 0.9. For the same molecule, the “fold change (FC)” value (Keratinocyte [4]) was 0.8, the “fold change (FC)” value (Keratinocyte [5]) was 5.3 and the “fold change (FC)” value (Keratinocyte [6]) was 1.5. For the same molecule, the “fold change (FC)” value (Keratinocyte [7]) was 1.1, the “fold change (FC)” value (Keratinocyte [8]) was 1 and the “fold change (FC)” value (Keratinocyte [9]) was 0.8. For the same molecule, the “fold change (FC)” value (Keratinocyte [10]) was 24.1, the “fold change (FC)” value (Keratinocyte [11]) was 0.9 and the “fold change (FC)” value (Keratinocyte [12]) was 2.5. For the same molecule, the “fold change (FC)” value (Keratinocyte [13]) was 56, the “fold change (FC)” value (Keratinocyte [14]) was 1.7 and the “fold change (FC)” value (Fibroblast [15]) was 2.9. The “fold change (FC)” value (Fibroblast [16]) was 4.1, the “fold change (FC)” value (Fibroblast [17]) was 2.4 and the “fold change (FC)” value (Fibroblast [18]) was 991. For the same molecule, the “fold change (FC)” value (Fibroblast [19]) was 11, the “fold change (FC)” value (Fibroblast [20]) was 3.1 and the “fold change (FC)” value (Fibroblast [21]) was 1.8. The “fold change (FC)” value (Fibroblast [22]) was 1.6, the “fold change (FC)” value (Fibroblast [23]) was 144 and the “fold change (FC)” value (Fibroblast [24]) was 6.3. The “fold change (FC)” value (Fibroblast [25]) was 3.3, the Activity [26] was “Active” and the Activity [27] was “Active”. The Activity (Keratinocyte [28]) was “Active” and the Activity [29] was “Active”.
